These results are taken from ChEMBL document CHEMBL3046913, “Feeding deterrence and contact toxicity of Stemona alkaloids-a source of potent natural insecticides” (2002).

The subject of assay [1] is Spodoptera littoralis. The assay is described as follows: Insecticidal activity against neonate larvae of Spodoptera littoralis after 5 days. Format: functional. The following applies: 120 h. The method, boiled down:
(§1)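 Chronic diet assay: neonate larvae (n = 20) from a lab colony were kept on artificial diet spiked via MeOH with eight concentrations of pure alkaloid (0.1-500 ppm). After 5 days in a moist chamber, dark, at 26 °C, survival and weight of survivors were compared with solvent-treated controls. LC50 and EC50 (50% growth inhibition) were derived by probit-log analysis. Run in triplicate.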

Assay [2] concerns Spodoptera littoralis. As to the kind of experiment: Growth inhibition of neonate larvae of Spodoptera littoralis after 5 days. Format: functional. The following applies: 120 h. The method, boiled down:
as §1

Assay [3] deals with Spodoptera littoralis. As to the kind of experiment: Antifeedant activity against fifth instar larvae of Spodoptera littoralis assessed as inhibition of feeding without tasting treated leaf disk at 0.01 ug/cm2 after 24 hr by leaf disk choice assay. The format is functional, organism-based. The method, boiled down:
(§2)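 Leaf disk choice test with fifth instar larvae (about 70 mg each). Lettuce disks of 1.33 cm2 were treated on the upper surface with pure compound at 1-0.001 µg/cm2 in MeOH; controls got solvent only. Two treated and two control disks were placed on moist filter paper with two larvae. Scoring was done when about 50% of control area (0.665 cm2) was eaten, 24 h maximum. Three trials in duplicate, six replicates.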

The test system of assay [4] is Spodoptera littoralis. As to the kind of experiment: Antifeedant activity against fifth instar larvae of Spodoptera littoralis assessed as inhibition of feeding without tasting treated leaf disk at 1 ug/cm2 after 24 hr by leaf disk choice assay. Format: functional, organism-based. The method, boiled down: as §2
The test system of assay [5] is Spodoptera littoralis. As to the kind of experiment: Antifeedant activity against fifth instar larvae of Spodoptera littoralis assessed as inhibition of feeding without tasting treated leaf disk at 0.1 ug/cm2 after 24 hr by leaf disk choice assay. Format: functional, organism-based. The method, boiled down: as §2
Assay [6] deals with Spodoptera littoralis. As to the kind of experiment: Antifeedant activity against fifth instar larvae of Spodoptera littoralis assessed as < 5% of total area of treated leaf disks in each petri dish consumed at 0.001 ug/cm2 after 24 hr by leaf disk choice assay. The format is functional, organism-based. In outline: as §2
Assay [7] has as its system Spodoptera littoralis. As to the kind of experiment: Toxicity in neonate larvae of Spodoptera littoralis at 133 ug/dm2 after 48 hr. The format is functional, organism-based. In outline: (§3)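 Contact toxicity: glass vials were coated with seven concentrations of test compound and the solvent evaporated. Twenty neonate larvae were held in the vials for 3 h, then given artificial diet. Survival was read at 48 h and LC50 derived by probit-log analysis. Run in triplicate or duplicate.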

Assay [8] relates to Spodoptera littoralis. As to the kind of experiment: Toxicity in neonate larvae of Spodoptera littoralis after 48 hr. The format is functional. The method, boiled down:
as §3

Assay [9] deals with Spodoptera littoralis. As to the kind of experiment: Toxicity in sixth instar larvae of Spodoptera littoralis assessed as survival at 100 ug/larvae treated directly into hemolymph after 48 hr.
Assay [10] relates to Spodoptera littoralis. As to the kind of experiment: Antifeedant activity against fifth instar larvae of Spodoptera littoralis assessed as 5 to 20% of total area of treated leaf disks in each petri dish consumed at 0.01 ug/cm2 after 24 hr by leaf disk choice assay. Format: functional, organism-based. In outline: as §2
The subject of assay [11] is Spodoptera littoralis. As to the kind of experiment: Antifeedant activity against fifth instar larvae of Spodoptera littoralis at 0.001 ug/cm2 after 24 hr by leaf disk choice assay. The format is functional, organism-based. The method, boiled down:
as §2

Converted amounts (≈) assume the structure as drawn. The source made the active and inactive calls. The calls are words filed in the database; no cut-off is given here.

The molecule `CC[C@H](O)C[C@@]12[C@@H]3C[C@H]4[C@H]5[C@H](C)/C(=C6/OC(=O)C(C)=C6OC)O[C@]5(O3)[C@H]1CCN42` [2'-HYDROXYSTEMOFOLINE] displayed an LC50 in the assay on Spodoptera littoralis [1] of 30.3 µg/mL (≈ 75.2 µM). Besides, the EC50 (50% growth inhibition) with Spodoptera littoralis [2] was 38.5 µg/mL (≈ 95.3 µM).
Turning to `C/C=C(\C)C(=O)O[C@H]1C[C@@H](OC(C)=O)[C@@]2(C(=O)OC)CO[C@H]3[C@@H](O)[C@@](C)([C@]45O[C@@]4(C)[C@@H]4C[C@H]5O[C@@H]5OC=C[C@@]54O)[C@H]4[C@]1(CO[C@]4(O)C(=O)OC)[C@@H]32` [AZADIRACHTIN A], the AFI entry with Spodoptera littoralis [3], with Spodoptera littoralis [4], in the assay on Spodoptera littoralis [5] and in the assay on Spodoptera littoralis [6] was “Active” throughout. In addition, the LC50 in the assay on Spodoptera littoralis [1] stood at 8.2 µg/mL (≈ 11.4 µM). Further, the AFI result with Spodoptera littoralis [7] is “inactive”.
`CC/C=C/[C@@]12[C@@H]3C[C@H]4[C@H]5[C@H](C)/C(=C6/OC(=O)C(C)=C6OC)O[C@]5(O3)[C@@H]1CCN42` [DIDEHYDROSTEMOFOLINE]: the results for the LC50 in the assay on Spodoptera littoralis [8] and in the assay on Spodoptera littoralis [1] were 1.01 microg/dm2 and 0.84 µg/mL (≈ 2.18 µM), respectively. Also, the EC50 (50% growth inhibition) with Spodoptera littoralis [2] was found to be 0.46 µg/mL (≈ 1.19 µM).
For `CCCC[C@@]12C3CCN1[C@H]1C[C@H]2O[C@@]32O/C(=C3\OC(=O)C(C)=C3OC)[C@@H](C)[C@H]12` [STEMOFOLINE] the same measures were 0.59 microg/dm2, 2.04 µg/mL (≈ 5.26 µM) and 1.46 µg/mL (≈ 3.77 µM).
On to `CC[C@@H]1[C@H]2CCCCN3[C@H]2[C@H](C[C@H]3[C@@H]2C[C@H](C)C(=O)O2)[C@@H]2[C@H]1OC(=O)[C@H]2C` [TUBEROSTEMONINE], for which the Survival with Spodoptera littoralis [9] is 100%. Further, the LC50 with Spodoptera littoralis [1] was > 500 µg/mL. Further, the AFI result in the assay on Spodoptera littoralis [4], in the assay on Spodoptera littoralis [5] and with Spodoptera littoralis [10] was “Active” in each case. In addition, the AFI entry in the assay on Spodoptera littoralis [7] and with Spodoptera littoralis [11] was “inactive” each time.
